Data published in ChEMBL document CHEMBL5550195, “Synthesis and in vitro evaluation of novel amino-phenylmethylene-imidazolone 5-HT2A receptor antagonists” (RSC Med Chem, 2024).
The source made the active and inactive calls. The calls are words filed in the database; no cut-off is given here.

What was measured:
[1] = biological target: T1, 5-hydroxytryptamine receptor 2A (Homo sapiens, UniProt P28223); experiment: Displacement of [3H] Ketanserin from 5HT2A receptor (unknown origin) at 10 uM incubated for 0.5 hrs by microbeta2 plate reader assay relative to control; conditions: for inhibition: filed as antagonist
How it was run: (§1)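 Filtration binding on 5-HT2A membranes. Serially diluted compound, with ketanserin as reference, was mixed with membrane and [3H]ketanserin, with separate nonspecific-binding wells, and shaken at 300 rpm. Mixtures were filtered through PEI-soaked GF filter plates and washed 4× with cold buffer. Filters were dried 1 h at 50 °C and bound 3H was counted by scintillation. IC50 came from dose-response fits and Ki was also reported; the top dose was 10000 nM.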

[2] = Kinetic solubility of compound in PBS at pH 7.4 incubated for 2 hrs in shaker by LC-MS/MS analysis; format: physicochemical; conditions: read-out: Kinetic_solubility
How it was run: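 Compound from 10 mM DMSO stock was added in duplicate to pH 7.4 PBS, 30 µL into 970 µL, and stirred/shaken at 1100 rpm for 2 h at room temperature. The mixture was vacuum filtered and the filtrate diluted in methanol/DMSO. Quantification was by LC-MS/MS (positive ESI, MRM) against 3 µM standards, with progesterone as positive control. The assay upper limit was 300 µM.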

[3] = biological target: T1, 5-hydroxytryptamine receptor 2A; experiment: Displacement of [3H] Ketanserin from 5HT2A receptor (unknown origin) incubated for 0.5 hrs by microbeta2 plate reader assay; how it was run: as §1
[4] = biological target: T1, 5-hydroxytryptamine receptor 2A; experiment: Agonist activity at 5-HT2A receptor (unknown origin) assessed as IP1 accumulation at 0.0004 to 10 uM incubated for 1 hr by HTRF method; format: functional; conditions: dose 0.0004-10 µM
How it was run: (§2)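 IP-One HTRF immunoassay for 5-HT2A Gαq signalling. Cells were seeded at 7,500 per well and given varying doses of compound. The agonist-mode reference was serotonin and the antagonist-mode reference was methiothepin. Incubation was 1 h at 37 °C, then lysis with d2-labelled IP1 and terbium cryptate anti-IP1 antibody for 1 h at room temperature. Fluorescence was read at 615/665 nm. IP1 was quantified against a 9-point standard curve, 4-fold from 7,700 nM, run in duplicate. Values came from log(inhibitor) vs response, variable-slope fit.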

[5] = biological target: T1, 5-hydroxytryptamine receptor 2A; experiment: Antagonist activity at 5-HT2A receptor (unknown origin) assessed as inhibition of 5-HT stimulated IP1 production incubated for 1 hr by HTRF method; format: functional; how it was run: as §2
[6] = biological target: T1, 5-hydroxytryptamine receptor 2A; experiment: Antagonist activity at 5-HT2A receptor (unknown origin) assessed as inhibition of 5-HT stimulated IP1 production at 10 uM incubated for 1 hr by HTRF method relative to control; format: functional; parameters: scale not given: the % may be the effect or the level left; conditions: filed as antagonist; how it was run: as §2

T1 sequence (P28223 whole entry): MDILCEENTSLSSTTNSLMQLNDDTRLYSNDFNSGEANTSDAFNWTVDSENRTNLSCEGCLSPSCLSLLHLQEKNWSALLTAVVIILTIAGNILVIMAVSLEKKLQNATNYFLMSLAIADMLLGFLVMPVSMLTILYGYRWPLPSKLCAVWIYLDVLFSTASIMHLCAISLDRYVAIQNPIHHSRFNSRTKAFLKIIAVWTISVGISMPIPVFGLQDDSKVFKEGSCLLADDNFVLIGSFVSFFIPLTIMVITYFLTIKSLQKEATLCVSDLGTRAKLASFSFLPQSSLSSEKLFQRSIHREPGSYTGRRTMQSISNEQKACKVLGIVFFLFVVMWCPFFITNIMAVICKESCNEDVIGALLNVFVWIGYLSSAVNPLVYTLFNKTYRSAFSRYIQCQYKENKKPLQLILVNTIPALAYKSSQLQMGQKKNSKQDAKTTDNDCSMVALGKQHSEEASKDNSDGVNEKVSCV

| SMILES | Activity [1] | solubility kinetic at 2 h [2] [µM] | Ki [3] [nM] | inhibition [1] [%] | Activity [4] | IC50 [5] [nM] | Activity [6] [%] |
| --- | --- | --- | --- | --- | --- | --- | --- |
| COc1cc(/C=C2\N=C(N)NC2=O)cc(OC)c1OC.Cl | inactive | ≥ 20 | – | – | – | – | – |
| COc1cc(/C=C2\C(=O)N=C(N)N2C)cc(OC)c1OC.Cl | inactive | ≥ 20 | – | – | – | – | – |
| COc1cc(/C=C2\C(=O)N=C(N)N2C)c(OC)cc1Br.Cl | – | ≥ 20 | – | – | – | – | – |
| COc1ccc(OC)c(/C=C2\C(=O)N=C(N)N2C)c1.Cl | – | ≥ 20 | > 3880 | – | – | – | – |
| COc1ccc(OC)c(/C=C2\N=C(N)NC2=O)c1.Cl | – | ≥ 20 | 233 | 95 | inactive | 887 | 93 |
| COc1cc(/C=C2\N=C(N)NC2=O)c(OC)cc1Br.Cl | – | ≥ 20 | 19 | 97 | inactive | 58 | 100 |
| COc1cc(/C=C2\C(=O)N(C)C(=N)N2C)cc(OC)c1OC.Cl | inactive | ≥ 20 | – | – | – | – | – |
